In ChEMBL document CHEMBL4765320, “Identification and optimization of piperine analogues as neuroprotective agents for the treatment of Parkinson's disease via the activation of Nrf2/keap1 pathway” (Eur J Med Chem, 2020):
Active and inactive are the calls of the source. The rule behind the calls is not given here.

Assays:
PC-12 [1] = experiment: Upregulation of NQO1 expression in rat PC-12 cell incubated for 24 hrs by Western blot analysis; assay type: functional
Summary of the method: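 PC12 cells treated with compound for 24 h; lysates resolved by SDS-PAGE, transferred to PVDF and probed for HO-1 and NQO1; band intensities quantified densitometrically. Mean ± SD of three independent experiments.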

PC-12 [2] = experiment: Inhibition of H202-induced apoptosis in rat PC-12 cells assessed as necrotic cells at 25 uM after 24 hrs by Annexin-V-FITC/PI-staining based flow cytometric analysis (reference value: 0.33%); assay type: functional; design: scale not given: the % may be the effect or the level left
Summary of the method: (§1)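 PC12 cells seeded 2 × 10⁵/well for 24 h, pretreated 24 h with 12.5, 25, 50 or 100 µM compound, then given fresh medium containing 650 µM H2O2. Harvested cells washed in binding buffer, stained 5 min with Annexin V-FITC/PI, analysed by flow cytometry.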

PC-12 [3] = experiment: Inhibition of H202-induced apoptosis in rat PC-12 cells assessed as viable cells at 25 uM after 24 hrs by Annexin-V-FITC/PI-staining based flow cytometric analysis (reference value: 52.01%); assay type: functional; details: read-out: Activity; summary of the method: as §1
PC-12 [4] = experiment: Inhibition of H202-induced apoptosis in rat PC-12 cells assessed as late apoptotic cells at 12.5 uM after 24 hrs by Annexin-V-FITC/PI-staining based flow cytometric analysis (reference value: 32.5%); assay type: functional; design: scale not given: the % may be the effect or the level left; summary of the method: as §1
PC-12 [5] = experiment: Inhibition of H202-induced apoptosis in rat PC-12 cells assessed as early apoptotic cells at 100 uM after 24 hrs by Annexin-V-FITC/PI-staining based flow cytometric analysis (reference value: 15.16%); assay type: functional; design: scale not given: the % may be the effect or the level left; summary of the method: as §1
PC-12 [6] = experiment: Inhibition of H202-induced apoptosis in rat PC-12 cells assessed as late apoptotic cells at 50 uM after 24 hrs by Annexin-V-FITC/PI-staining based flow cytometric analysis (reference value: 32.5%); assay type: functional; design: scale not given: the % may be the effect or the level left; summary of the method: as §1
PC-12 [7] = experiment: Inhibition of H202-induced apoptosis in rat PC-12 cells assessed as early apoptotic cells at 12.5 uM after 24 hrs by Annexin-V-FITC/PI-staining based flow cytometric analysis (reference value: 15.16%); assay type: functional; design: scale not given: the % may be the effect or the level left; summary of the method: as §1
PC-12 [8] = experiment: Inhibition of H202-induced apoptosis in rat PC-12 cells assessed as early apoptotic cells at 50 uM after 24 hrs by Annexin-V-FITC/PI-staining based flow cytometric analysis (reference value: 15.16%); assay type: functional; design: scale not given: the % may be the effect or the level left; summary of the method: as §1
[9] = biological target: T1, Nuclear factor erythroid 2-related factor 2 (Rattus norvegicus) (UniProt O54968); experiment: Induction of Nrf2 nuclear translocation in rat PC-12 cells assessed as Nrf2 accumulation in nucleus at 25 uM by Western blot analysis; assay type: cell-based; details: filed as activator, time 4-8 hrs, TDE = time-dependent effect
T1 sequence (whole entry): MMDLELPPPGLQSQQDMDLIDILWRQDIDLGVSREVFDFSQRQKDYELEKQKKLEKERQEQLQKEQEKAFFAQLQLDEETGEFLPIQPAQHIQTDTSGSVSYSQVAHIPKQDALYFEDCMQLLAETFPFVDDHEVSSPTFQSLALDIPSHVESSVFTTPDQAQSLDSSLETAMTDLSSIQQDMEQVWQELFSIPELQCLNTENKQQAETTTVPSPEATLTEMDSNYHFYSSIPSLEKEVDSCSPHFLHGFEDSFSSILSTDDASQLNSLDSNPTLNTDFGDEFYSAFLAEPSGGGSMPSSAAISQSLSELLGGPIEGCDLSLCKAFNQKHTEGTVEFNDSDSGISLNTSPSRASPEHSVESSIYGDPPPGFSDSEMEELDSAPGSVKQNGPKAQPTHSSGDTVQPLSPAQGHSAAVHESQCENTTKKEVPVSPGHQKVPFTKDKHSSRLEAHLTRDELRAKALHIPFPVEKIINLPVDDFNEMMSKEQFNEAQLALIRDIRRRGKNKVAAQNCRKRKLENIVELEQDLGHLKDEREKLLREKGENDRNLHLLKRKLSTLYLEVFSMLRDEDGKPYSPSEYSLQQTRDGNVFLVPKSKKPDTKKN
Summary of the method: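 PC12 cells incubated with 25 µM compound for 4, 6 and 8 h; nuclear and cytoplasmic fractions prepared with an extraction kit; nuclear, cytosolic and total Nrf2 assessed by SDS-PAGE/PVDF Western blot. Three independent experiments.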

Mus musculus [10] = experiment: Neuroprotective activity against lesioned C57BL/6 mouse model of Parkinson's disease assessed as upregulation of Nrf2 in SNpc and striatum area at 100 mg/kg , po administered for 2 week before MPTP stimulation by Immuno histochemistry assays; assay type: functional, organism-based; details: Brain, time 2.0 weeks
Summary of the method: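 Prophylactic regimen in male C57BL/6 mice (n = 6): oral compound 100 mg/kg in saline 2 weeks, then MPTP-HCl 25 mg/kg i.p. in week 3. Nrf2 immunohistochemistry in striatum and SNpc, quantified as Nrf2-immunopositive density relative to total area; mean ± SD.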

PC-12 [11] = experiment: Inhibition of H202-induced apoptosis in rat PC-12 cells assessed as necrotic cells at 12.5 uM after 24 hrs by Annexin-V-FITC/PI-staining based flow cytometric analysis (reference value: 0.33%); assay type: functional; design: scale not given: the % may be the effect or the level left; summary of the method: as §1
Mus musculus [12] = experiment: Neuroprotective activity in lesioned C57BL/6 mouse model of Parkinson's disease assessed as increase in time spent on rotarod at 50 mg/kg, po administered for 2 week before MPTP stimulation by rotarod test; assay type: functional; details: time 2 weeks
Summary of the method: (§2)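 Male 10-week-old C57BL/6 mice (20–23 g), n = 6/group. Prophylactic: oral compound (50 or 100 mg/kg in saline) 2 weeks, then MPTP-HCl 25 mg/kg i.p. in week 3. Therapeutic: MPTP-HCl 25 mg/kg i.p. 1 week, then oral 100 mg/kg 2 weeks. Saline vehicle. Pole/rotarod training last 3 days; TH immunohistochemistry on SNpc and striatum.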

Mus musculus [13] = experiment: Neuroprotective activity in lesioned C57BL/6 mouse model of Parkinson's disease assessed as assessed as reduction in climbing down time at 50 mg/kg, po administered for 2 week before MPTP stimulation by pole test; assay type: functional; details: C57BL/6, po, 336 h, time 2 weeks; summary of the method: as §2
PC-12 [14] = experiment: Neuroprotective activity against H2O2-induced cytotoxicity in rat PC-12 cells assessed as cell viability at 12.5 uM pretreated for 24 hrs followed by H2O2 challenge and measured after 24 hrs by MTT assay (reference value: 52.81 +/- 6%); assay type: functional; details: time 48 hrs, read-out: Activity
Mus musculus [15] = experiment: Neuroprotective activity in lesioned C57BL/6 mouse model of Parkinson's disease assessed as increase in time spent on rotarod at 100 mg/kg, po administered for 2 week after MPTP stimulation by rotarod test; assay type: functional; details: time 2 weeks; summary of the method: as §2
PC-12 [16] = experiment: Inhibition of H202-induced apoptosis in rat PC-12 cells assessed as viable cells at 50 uM after 24 hrs by Annexin-V-FITC/PI-staining based flow cytometric analysis (reference value: 52.01%); assay type: functional; details: read-out: Activity; summary of the method: as §1
Mus musculus [17] = experiment: Neuroprotective activity against lesioned C57BL/6 mouse model of Parkinson's disease assessed as increase in number of TH positive cells at 100 mg/kg , po administered for 2 week […] by Immuno histochemistry assays; details: time 2 weeks

`COc1ccccc1/C=C/C=C/C(=O)N1CCCCC1` was tested, and the Activity (PC-12 [1]) was “Active”, the Activity (PC-12 [2]) was 0.24% and the viability at 25 µM (PC-12 [3]) was 69%. For the same compound, the Activity (PC-12 [4]) was 26.08%, the Activity (PC-12 [5]) was 12.11% and the Activity (PC-12 [6]) was 12.95%. For the same compound, the Activity (PC-12 [7]) was 12.26%, the Activity (PC-12 [8]) was 12.01% and the Activity [9] was “Tde”. For the same compound, the Activity (Mus musculus [10]) was “Active”, the Activity (PC-12 [11]) was 0.3% and the Time (Mus musculus [12]) was 253.7 s. The inhibition in vivo at 50 mg/kg (Mus musculus [13]) was 38.1%, the viability at 12.5 µM (PC-12 [14]) was 88.8% and the Time (Mus musculus [15]) was 189.5 s. The viability at 50 µM (PC-12 [16]) was 74.8% and the Activity (Mus musculus [17]) was 74%.
